Reference: ChEMBL document CHEMBL1123812, “Pyrroloisoquinoline antidepressants. 2. In-depth exploration of structure-activity relationships” (J Med Chem, 1987)
Activity calls are given as the source filed them.

What was measured:
Mus musculus [1] = species on record: Mus musculus; assay: Gross behavioral effects ascertained in mice; W indicates weak stimulant or depressant activity of little significance.; assay type: functional, organism-based
Procedure, shortened: (§1)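 Male Swiss Webster mice, 18–24 g, three per dose, given ip doses of 1, 3, 10, 30, 100 and 300 mg/kg. Observed for gross behavior and held for 4 days. Scored as weak (W), stimulant (S), depressant (D) or convulsant (C).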

[2] = target: Serotonin 2 (5-HT2) receptor (Rattus norvegicus) (UniProt P30994+P08909+P14842); assay: Binding affinity towards 5-hydroxytryptamine 2 receptor; assay type: protein assay; settings: concentration not given here
Procedure, shortened: (§2)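 Rat brain crude synaptic membranes in 20 mM NaHEPES pH 7.5. Ligands: α1 cortex […] 0.4 nM, nonspecific with (-)-NE 100 μM, 30 min at 25 °C. […] D2 striatum [3H]spiperone 0.05 nM with (+)-butaclamol 1 μM, 45 min at 37 °C. S1 cortex [3H]5-HT 1 nM plus glutathione and MgCl2, with 5-HT 10 μM, 20 min at 37 °C. […] Samples filtered on GF/B and counted.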

[3] = target: Adrenergic receptor alpha-1 (Rattus norvegicus) (UniProt P15823+P23944+P43140); assay: Binding affinity towards alpha-1 adrenergic receptor at 1.0 uM concentration; assay type: protein assay; procedure, shortened: as §2
Mus musculus [4] = species on record: Mus musculus; assay: Antagonism of tetrabenazine (TBZ)-induced depression in mice measured for ptosis; assay type: functional; settings: Mus musculus; read-out: ED50
Procedure, shortened: (§3)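 Nonfasted male Swiss Webster mice, 18–24 g, ten per dose level and in saline controls. Test compound given ip 30 min before tetrabenazine 32 mg/kg ip; dose expressed as free base. Motor activity and ptosis scored. Control response ≤90% corrected by Abbott's formula.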

[5] = target: T1, Muscarinic acetylcholine receptor (Rattus norvegicus) (UniProt P08482+P08483+P08485+P08911+P10980); assay: Binding affinity towards Muscarinic acetylcholine receptor at 1.0 uM concentration; assay type: protein assay
[6] = target: D(2) dopamine receptor (Rattus norvegicus) (UniProt P61169); assay: Binding affinity towards dopamine receptor D2 at 1.0 uM concentration; procedure, shortened: as §2
[7] = target: D(1A) dopamine receptor (Rattus norvegicus) (UniProt P18901); assay: Binding affinity towards dDopamine receptor D1 at 1.0 uM concentration; procedure, shortened: as §2
[8] = target: Adrenergic receptor alpha-2 (Rattus norvegicus) (UniProt P22086+P19328+P22909); assay: Binding affinity towards alpha-2 adrenergic receptor at 1.0 uM concentration; assay type: protein assay
[9] = target: Norepinephrine transporter (Rattus norvegicus, UniProt Q9WTR4); assay: Inhibition of uptake of tritiated norepinephrine (NE) in rat synaptosomes; assay type: subcellular, Brain
Mus musculus [10] = species on record: Mus musculus; assay: Gross behavioral effects ascertained in mice; S indicates significant stimulant properties.; assay type: functional, organism-based; procedure, shortened: as §1
[11] = target: T2, Adrenergic receptor alpha-1 (Rattus norvegicus, UniProt P15823+P23944+P43140); assay: Binding affinity towards alpha-1 adrenergic receptor; assay type: protein assay
T2 sequence (P15823 whole entry): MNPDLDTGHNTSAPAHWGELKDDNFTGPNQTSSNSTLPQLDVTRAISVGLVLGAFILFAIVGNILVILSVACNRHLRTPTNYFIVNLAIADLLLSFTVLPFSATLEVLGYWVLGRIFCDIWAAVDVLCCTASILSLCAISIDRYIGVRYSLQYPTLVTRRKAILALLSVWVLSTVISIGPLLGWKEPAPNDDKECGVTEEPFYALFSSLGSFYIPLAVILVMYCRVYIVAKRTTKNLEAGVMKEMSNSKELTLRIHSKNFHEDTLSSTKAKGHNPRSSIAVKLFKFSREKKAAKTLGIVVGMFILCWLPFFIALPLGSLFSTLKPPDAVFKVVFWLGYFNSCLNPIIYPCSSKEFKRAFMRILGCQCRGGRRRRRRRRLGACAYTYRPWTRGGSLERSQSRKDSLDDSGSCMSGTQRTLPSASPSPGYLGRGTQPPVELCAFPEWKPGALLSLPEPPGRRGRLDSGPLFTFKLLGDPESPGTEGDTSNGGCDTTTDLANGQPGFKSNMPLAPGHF
T2 sequence (P23944 whole entry): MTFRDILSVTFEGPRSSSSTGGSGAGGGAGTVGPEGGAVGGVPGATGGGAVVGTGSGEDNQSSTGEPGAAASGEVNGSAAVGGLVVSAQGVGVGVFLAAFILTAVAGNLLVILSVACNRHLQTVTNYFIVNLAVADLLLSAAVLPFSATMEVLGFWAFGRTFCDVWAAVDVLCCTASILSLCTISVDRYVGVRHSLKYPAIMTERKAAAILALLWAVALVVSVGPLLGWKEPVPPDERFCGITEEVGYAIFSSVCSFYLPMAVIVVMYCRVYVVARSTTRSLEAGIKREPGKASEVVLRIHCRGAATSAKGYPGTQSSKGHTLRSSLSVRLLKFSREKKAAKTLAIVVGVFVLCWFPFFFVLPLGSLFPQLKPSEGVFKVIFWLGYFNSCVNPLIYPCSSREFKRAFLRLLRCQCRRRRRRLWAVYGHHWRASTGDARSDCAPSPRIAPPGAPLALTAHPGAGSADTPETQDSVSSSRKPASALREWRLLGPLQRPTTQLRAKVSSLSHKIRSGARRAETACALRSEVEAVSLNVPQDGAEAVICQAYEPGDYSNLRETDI
T2 sequence (P43140 whole entry): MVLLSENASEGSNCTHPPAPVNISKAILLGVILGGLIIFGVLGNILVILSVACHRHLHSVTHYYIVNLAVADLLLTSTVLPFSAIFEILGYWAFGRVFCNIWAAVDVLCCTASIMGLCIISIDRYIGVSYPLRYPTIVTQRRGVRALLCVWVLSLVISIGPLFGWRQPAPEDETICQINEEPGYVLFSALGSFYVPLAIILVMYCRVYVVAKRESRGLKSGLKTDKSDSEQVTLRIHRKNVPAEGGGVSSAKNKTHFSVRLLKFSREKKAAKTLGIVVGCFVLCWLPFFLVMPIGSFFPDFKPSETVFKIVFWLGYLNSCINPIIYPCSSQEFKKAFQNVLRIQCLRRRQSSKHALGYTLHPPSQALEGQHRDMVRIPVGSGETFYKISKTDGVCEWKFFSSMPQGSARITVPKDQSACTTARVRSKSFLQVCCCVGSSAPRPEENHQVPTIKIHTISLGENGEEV

[12] = target: Sodium-dependent dopamine transporter (Rattus norvegicus, UniProt P23977); assay: Inhibition of the uptake of tritiated dopamine (DA) in rat synaptosomes; assay type: subcellular, Brain
Mus musculus [13] = species on record: Mus musculus; assay: Antagonism of tetrabenazine (TBZ)-induced depression measured in mice by motor activity; assay type: functional; settings: Mus musculus; read-out: ED50; procedure, shortened: as §3
[14] = target: T1, Muscarinic acetylcholine receptor (Rattus norvegicus); assay: Binding affinity towards Muscarinic acetylcholine receptor at 10 uM concentration; assay type: protein assay
[15] = target: D(1A) dopamine receptor (Rattus norvegicus) (UniProt P18901); assay: Binding affinity towards Dopamine receptor D1 at 1.0 uM concentration; procedure, shortened: as §2
[16] = target: Sodium-dependent serotonin transporter (Rattus norvegicus) (UniProt P31652); assay: Ability to inhibit the uptake of [3H]- serotonin(5-HT) 0.1 uM concentration at rat brain synaptosomes; assay type: functional, subcellular
Procedure, shortened: (§4)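 Male Wistar rat brain synaptosomes (P2 fraction): hypothalamus for NE, striatum for DA, cerebral cortex for 5-HT. Buffer is Tris- or HEPES-buffered salt medium with glucose, ascorbate and nialamide, pH 7.4 at 37 °C. Preincubated 10 min at 37 °C with compound. Uptake started with [3H]NE 100–300 nM, [3H]DA 50–300 nM or [3H]5-HT 100–200 nM, incubated 3 min (DA) or 6–10 min (NE, 5-HT). Blanks held on ice. Filtered, counted by scintillation.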

Mus musculus [17] = assay: Ability to antagonise intraperitoneal dose; inactive (<10% antagonism) at 30 mg/kg is represented as I-30.; assay type: functional, organism-based; design: dose 30 mg/kg; procedure, shortened: as §3
Mus musculus [18] = assay: (§5) Ability to antagonise intraperitoneal dose; inactive (<10% antagonism) at 30 mgjkg is represented as I-30.; assay type: functional, organism-based; procedure, shortened: as §3
Rattus norvegicus [19] = species on record: Rattus norvegicus; assay: Ability to inhibit the uptake of tritiated dopamine (DA); assay type: functional; procedure, shortened: as §4
[20] = target: Sodium-dependent serotonin transporter (Rattus norvegicus) (UniProt P31652); assay: Inhibition of tritiated serotonin(5-HT) uptake at 0.1 uM concentration; assay type: functional; procedure, shortened: as §4
Mus musculus [21] = assay: Ability to antagonise intraperitoneal 30 mg/kg dose; inactive (<10% antagonism) at 30 mgjkg is represented as I-30.; assay type: functional, organism-based; design: dose 30 mg/kg; procedure, shortened: as §3
Mus musculus [22] = species on record: Mus musculus; assay: Gross behavioral effects ascertained in mice; C indicates overt convulsant; assay type: functional, organism-based; procedure, shortened: as §1
Rattus norvegicus [23] = species on record: Rattus norvegicus; assay: Ability to inhibit the uptake of tritiated norepinephrine (NE) at 0.1 uM concentration; assay type: functional; procedure, shortened: as §4
[24] = target: Sodium-dependent dopamine transporter (Rattus norvegicus) (UniProt P23977); assay: Ability to inhibit the uptake of [3H]dopamine (DA) 0.1 uM concentration at rat brain synaptosomes; assay type: functional, subcellular; procedure, shortened: as §4
Rattus norvegicus [25] = species on record: Rattus norvegicus; assay: Ability to inhibit the uptake of tritiated norepinephrine (NE) 0.1 uM concentration; assay type: functional; procedure, shortened: as §4
Rattus norvegicus [26] = assay: Ability to inhibit the uptake of tritiated serotonin(5-HT) 0.1 mg/kg concentration; assay type: functional
Mus musculus [27] = assay: as §5; assay type: functional, organism-based; remark: listed apart in the source
Procedure, shortened: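 Swiss Webster male albino mice, nonfasted, 18–24 g, 10 per dose and in saline control. Compound given ip 30 min before TBZ 32 mg/kg ip. Motor activity and ptosis scored. Response corrected by Abbott's formula when control response was 90% or less. Doses expressed as free base.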

Mus musculus [28] = species on record: Mus musculus; assay: Gross behavioral effects ascertained in mice; D indicates significant depressant properties.; assay type: functional, organism-based
Procedure, shortened: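 Male Swiss Webster albino mice, 18–24 g, three per dose, given ip 1, 3, 10, 30, 100 and 300 mg/kg. Gross behaviour observed and held 4 days. Estimated LD50 range from lethality count on day 4. Scored as weak stimulant/depressant, significant stimulant, significant depressant or overt convulsant.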

Rattus norvegicus [29] = assay: Ability to inhibit the uptake of tritiated norepinephrine (NE) 0.1 mg/kg concentration; assay type: functional
Mus musculus [30] = species on record: Mus musculus; assay: Gross behavioral effects ascertained in mice; assay type: functional, organism-based; procedure, shortened: as §1
Mus musculus [31] = assay: Ability to antagonise intraperitoneal administration; weakly active (>=10% and <=30% antagonism) at 30 mg/kg is represented as >30; assay type: functional; settings: ip; procedure, shortened: as §3

Sequence of Sodium-dependent serotonin transporter (Rattus norvegicus) (P31652 whole entry): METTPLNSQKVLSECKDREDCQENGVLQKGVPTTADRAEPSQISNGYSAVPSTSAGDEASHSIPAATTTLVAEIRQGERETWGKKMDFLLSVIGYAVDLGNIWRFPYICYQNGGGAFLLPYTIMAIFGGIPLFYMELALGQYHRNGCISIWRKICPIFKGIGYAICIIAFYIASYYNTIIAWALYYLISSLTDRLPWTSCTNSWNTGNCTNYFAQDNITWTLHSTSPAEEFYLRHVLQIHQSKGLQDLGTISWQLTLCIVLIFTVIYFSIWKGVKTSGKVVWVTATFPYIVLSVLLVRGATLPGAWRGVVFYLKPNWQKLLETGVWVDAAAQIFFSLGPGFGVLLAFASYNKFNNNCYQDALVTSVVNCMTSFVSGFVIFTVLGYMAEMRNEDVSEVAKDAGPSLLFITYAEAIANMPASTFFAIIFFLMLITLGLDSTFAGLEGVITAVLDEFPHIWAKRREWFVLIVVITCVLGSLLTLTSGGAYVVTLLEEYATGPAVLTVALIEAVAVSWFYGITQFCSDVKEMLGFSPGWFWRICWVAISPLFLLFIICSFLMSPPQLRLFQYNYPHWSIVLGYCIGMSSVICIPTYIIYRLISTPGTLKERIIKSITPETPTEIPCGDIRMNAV
Sequence of D(1A) dopamine receptor (Rattus norvegicus) (P18901 whole entry): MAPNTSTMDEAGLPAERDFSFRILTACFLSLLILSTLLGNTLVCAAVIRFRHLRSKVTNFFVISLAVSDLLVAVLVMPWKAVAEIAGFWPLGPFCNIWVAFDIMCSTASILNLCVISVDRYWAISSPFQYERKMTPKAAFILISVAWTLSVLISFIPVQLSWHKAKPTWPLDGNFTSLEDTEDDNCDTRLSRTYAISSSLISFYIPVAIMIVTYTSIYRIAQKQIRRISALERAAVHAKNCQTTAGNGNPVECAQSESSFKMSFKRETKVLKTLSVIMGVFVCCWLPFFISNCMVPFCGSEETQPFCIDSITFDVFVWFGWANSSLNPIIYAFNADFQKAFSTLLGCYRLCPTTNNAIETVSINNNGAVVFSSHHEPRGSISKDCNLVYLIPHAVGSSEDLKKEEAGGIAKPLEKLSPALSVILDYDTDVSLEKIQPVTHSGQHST
Sequence of Sodium-dependent dopamine transporter (P23977 whole entry): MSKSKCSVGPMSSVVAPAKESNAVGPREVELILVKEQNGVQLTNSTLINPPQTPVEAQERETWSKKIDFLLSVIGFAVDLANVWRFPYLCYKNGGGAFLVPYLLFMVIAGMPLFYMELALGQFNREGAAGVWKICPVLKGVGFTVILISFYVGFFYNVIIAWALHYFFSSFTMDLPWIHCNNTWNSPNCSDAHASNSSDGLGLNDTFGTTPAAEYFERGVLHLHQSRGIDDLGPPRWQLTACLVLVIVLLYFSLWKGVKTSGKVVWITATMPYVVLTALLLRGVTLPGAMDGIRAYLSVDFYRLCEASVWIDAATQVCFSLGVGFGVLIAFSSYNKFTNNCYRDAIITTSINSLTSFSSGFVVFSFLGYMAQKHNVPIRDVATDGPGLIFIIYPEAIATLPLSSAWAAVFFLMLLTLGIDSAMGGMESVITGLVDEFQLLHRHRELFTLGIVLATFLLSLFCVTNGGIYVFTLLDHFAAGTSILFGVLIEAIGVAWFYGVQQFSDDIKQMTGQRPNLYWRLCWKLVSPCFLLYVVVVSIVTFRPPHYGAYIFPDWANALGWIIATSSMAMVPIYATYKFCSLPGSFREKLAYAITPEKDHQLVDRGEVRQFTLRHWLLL
Sequence of Norepinephrine transporter (Q9WTR4 whole entry): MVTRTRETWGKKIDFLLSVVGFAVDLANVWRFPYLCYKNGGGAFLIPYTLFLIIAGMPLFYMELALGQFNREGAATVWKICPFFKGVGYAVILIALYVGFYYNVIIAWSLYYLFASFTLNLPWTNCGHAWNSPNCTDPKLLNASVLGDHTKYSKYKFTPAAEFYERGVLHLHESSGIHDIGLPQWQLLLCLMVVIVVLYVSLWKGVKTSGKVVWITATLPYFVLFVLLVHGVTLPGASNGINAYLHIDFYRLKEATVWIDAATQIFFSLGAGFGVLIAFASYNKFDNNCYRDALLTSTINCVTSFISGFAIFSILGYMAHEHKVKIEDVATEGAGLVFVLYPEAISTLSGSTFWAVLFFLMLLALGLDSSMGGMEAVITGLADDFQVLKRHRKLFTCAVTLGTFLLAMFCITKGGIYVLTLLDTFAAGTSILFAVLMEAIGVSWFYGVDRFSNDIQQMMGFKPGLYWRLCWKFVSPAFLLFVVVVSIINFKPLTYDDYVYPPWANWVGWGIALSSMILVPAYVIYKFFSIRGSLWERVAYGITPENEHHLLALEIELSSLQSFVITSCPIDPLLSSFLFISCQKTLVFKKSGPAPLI
Sequence of Serotonin 2 (5-HT2) receptor (Rattus norvegicus) (P08909 whole entry, looked up): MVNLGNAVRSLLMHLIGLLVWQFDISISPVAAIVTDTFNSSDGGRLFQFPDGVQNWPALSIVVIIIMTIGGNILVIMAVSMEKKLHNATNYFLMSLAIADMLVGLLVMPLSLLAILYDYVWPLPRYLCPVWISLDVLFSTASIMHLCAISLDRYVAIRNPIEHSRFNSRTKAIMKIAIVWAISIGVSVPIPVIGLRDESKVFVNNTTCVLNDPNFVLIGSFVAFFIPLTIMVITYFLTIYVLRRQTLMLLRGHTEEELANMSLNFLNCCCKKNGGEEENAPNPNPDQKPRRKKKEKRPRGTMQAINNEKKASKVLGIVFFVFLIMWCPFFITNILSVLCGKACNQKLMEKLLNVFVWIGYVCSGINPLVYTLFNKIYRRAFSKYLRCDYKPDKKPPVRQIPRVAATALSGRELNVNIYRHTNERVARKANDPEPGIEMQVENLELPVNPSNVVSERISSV
Sequence of Serotonin 2 (5-HT2) receptor (Rattus norvegicus) (P14842 whole entry, looked up): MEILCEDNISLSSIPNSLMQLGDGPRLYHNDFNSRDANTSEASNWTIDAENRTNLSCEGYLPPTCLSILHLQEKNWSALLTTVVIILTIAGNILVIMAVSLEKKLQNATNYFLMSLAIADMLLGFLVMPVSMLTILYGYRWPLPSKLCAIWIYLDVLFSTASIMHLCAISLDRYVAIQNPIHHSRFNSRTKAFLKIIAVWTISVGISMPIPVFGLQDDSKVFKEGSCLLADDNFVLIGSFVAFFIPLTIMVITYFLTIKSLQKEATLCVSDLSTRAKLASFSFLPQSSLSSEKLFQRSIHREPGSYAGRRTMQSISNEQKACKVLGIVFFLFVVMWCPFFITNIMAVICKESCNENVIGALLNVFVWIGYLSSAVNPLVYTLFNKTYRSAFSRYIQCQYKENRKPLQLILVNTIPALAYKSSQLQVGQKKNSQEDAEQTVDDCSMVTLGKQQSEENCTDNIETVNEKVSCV
Sequence of Serotonin 2 (5-HT2) receptor (Rattus norvegicus) (P30994 whole entry, looked up): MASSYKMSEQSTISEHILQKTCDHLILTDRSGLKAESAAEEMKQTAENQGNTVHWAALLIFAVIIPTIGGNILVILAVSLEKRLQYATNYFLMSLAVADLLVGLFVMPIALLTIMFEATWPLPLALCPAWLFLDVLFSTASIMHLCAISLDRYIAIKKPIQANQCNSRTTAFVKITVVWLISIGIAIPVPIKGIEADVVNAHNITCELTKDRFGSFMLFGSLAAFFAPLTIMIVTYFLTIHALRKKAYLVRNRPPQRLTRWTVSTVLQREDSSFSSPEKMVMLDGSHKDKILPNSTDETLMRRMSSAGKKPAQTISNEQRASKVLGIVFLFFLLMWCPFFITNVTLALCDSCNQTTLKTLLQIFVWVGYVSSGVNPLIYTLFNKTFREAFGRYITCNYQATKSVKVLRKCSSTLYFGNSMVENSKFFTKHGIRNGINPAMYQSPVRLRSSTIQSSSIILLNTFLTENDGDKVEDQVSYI
Sequence of D(2) dopamine receptor (Rattus norvegicus) (P61169 whole entry): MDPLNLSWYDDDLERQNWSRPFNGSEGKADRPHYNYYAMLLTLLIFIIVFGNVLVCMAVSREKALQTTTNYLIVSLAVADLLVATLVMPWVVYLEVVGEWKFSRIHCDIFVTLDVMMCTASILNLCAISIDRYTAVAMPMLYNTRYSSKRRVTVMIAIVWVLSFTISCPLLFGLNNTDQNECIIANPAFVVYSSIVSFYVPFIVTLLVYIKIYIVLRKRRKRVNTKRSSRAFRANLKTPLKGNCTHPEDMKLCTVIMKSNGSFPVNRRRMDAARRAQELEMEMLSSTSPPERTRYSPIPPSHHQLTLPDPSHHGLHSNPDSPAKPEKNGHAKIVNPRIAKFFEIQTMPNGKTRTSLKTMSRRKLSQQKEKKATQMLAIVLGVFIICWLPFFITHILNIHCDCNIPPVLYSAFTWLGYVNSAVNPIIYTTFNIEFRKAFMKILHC
Sequence of Sodium-dependent dopamine transporter (Rattus norvegicus) (P23977 whole entry): as the sequence (P23977 whole entry) above

FC(F)(F)c1cccc([C@@H]2CN3CCC[C@@H]3c3ccccc32)c1 (stereo in doubt; (+)-37b)
behavior (Mus musculus [1]): Partial stimulant
inhibition [2]: 44%
inhibition [3]: 48%

Br.Oc1ccc([C@@H]2CN3CCC[C@@H]3c3ccccc32)cc1
ED50 (Mus musculus [4]): 0.09 mg/kg
inhibition [5]: 3%
inhibition [6]: 65%
inhibition [7]: 27%
inhibition [8]: 70%
Ki [9]: 0.74 nM
behavior (Mus musculus [10]): Stimulant
Ki [11]: 252 nM
Ki [12]: 5.1 nM
ED50 (Mus musculus [13]): 0.4 mg/kg

c1ccc([C@@H]2CN3CCC[C@@H]3c3ccccc32)cc1 (stereo in doubt; 7b)
inhibition [14]: 0%
inhibition [15]: 35%
behavior (Mus musculus [10]): Stimulant

C[C@@]12CCCCN1C[C@H](c1ccccc1)c1ccccc12
inhibition [16]: 15%
behavior (Mus musculus [1]): Weak
ED50 (Mus musculus [17]): inactive
ED50 (Mus musculus [18]): inactive
Ki [9]: 10.5 nM
Ki (Rattus norvegicus [19]): 36.4 nM

COc1ccc([C@@H]2CN3CCCC3c3cc(OC)c(OC)cc32)cc1OC (some centres undefined)
ED50 (Mus musculus [17]): inactive
inhibition [20]: 10%
ED50 (Mus musculus [21]): inactive
behavior (Mus musculus [22]): Overt convulsant
Inhibition (Rattus norvegicus [23]): 18%
Ki [12]: 355 nM

FC(F)(F)c1cccc([C@@H]2CN3CCC[C@H]3c3cccc(Cl)c32)c1
inhibition [16]: 22%
inhibition [24]: 4%
Ki (Rattus norvegicus [25]): ~100 nM

c1ccc([C@@H]2CN3CCC[C@H]3c3[nH]c4ccccc4c32)cc1
ED50 (Mus musculus [17]): inactive
inhibition in vivo at 0.1 mg/kg (Rattus norvegicus [26]): -21%
ED50 (Mus musculus [27]): inactive
behavior (Mus musculus [28]): Significant depressant
inhibition in vivo at 0.1 mg/kg (Rattus norvegicus [29]): 7%

Br.CS(=O)(=O)c1ccc([C@@H]2CN3CCC[C@@H]3c3ccccc32)cc1
ED50 (Mus musculus [17]): inactive
behavior (Mus musculus [30]): inactive
ED50 at 30 mg/kg (Mus musculus [31]): > 30 mg/kg
